# Test results reported in PubChem BioAssay.
# Calls of active or inactive are those of the source.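 Rule for the calls, unless noted: active = fluorescence slope after compound addition differing from the mean of all tested samples at 99.7% confidence, mostly higher but some lower; inactive = the rest.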
# Key:
# [1] = inhibitors of TNFa-induced NFkB p65 translocation, primary screen, imaging, HUVEC, MLSMR starter and 10KST1 sets (AID 438;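 active = inhibition above 20% together with a positive visual image hit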;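 note: compound added about 3h40 before a 20 min TNFalpha stimulation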;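 for inhibition: signal is the nuclear over cytoplasmic p65 intensity ratio per well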); details: HUVEC TNFa-induced p65 nuclear translocation; cell count: measured here: nuclei count (cytotoxicity indicator), at 2.08 µM; inhibition: at 2 µM, stronger effect = higher value, 0% TNFa-plus-vehicle, 100% no-TNFa wells
# [2] = reduction of polyQ htt aggregates in cells – imaging, exon1htt(103Q)mCFP cells, high-content imaging, primary screen (AID 483;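 active = visual image review flags a hit and inhibition of aggregation exceeds 20%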;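 note: compound exposure lasted 3 days before fixation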;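 for nuclei count: percent of the per-plate median nuclei count of sample wells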); details: exon1htt(103Q)mCFP cell line, aggregate imaging, at 2 µM; inhibition of aggregation: stronger effect = higher value; nuclei count: measured here: cell count, toxicity
# [3] = endothelial E-selectin expression blockers – imaging, HUVEC, immunofluorescence, MLSMR starter and 10KST1 sets, primary screen (AID 487;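 active = visually confirmed hit in the image check and inhibition above 20%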;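 for inhibition: signal is fraction of cell area covered by stained E-selectin grains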;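 for nuclei count: 100% = median nuclei count of all wells on the same plate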); details: HUVEC TNFalpha-induced E-selectin immunofluorescence imaging, at 2 µM; inhibition: stronger effect = higher value; nuclei count: measured here: cell number, toxicity
# [4] = molecular target: Voltage-gated potassium channel subunit beta-2 (Rattus norvegicus) (UniProt P62483); experiment: inhibitors of rat Kvbeta2 reductase activity – biochemical, NADPH fluorescence, primary screen (AID 622;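 active = fluorescence slope higher than the sample average by over 3 SD, cut at about -0.22 in these data, passing the limit was not always enough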;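 note: slope of raw intensity against log time taken from 70 to 1610 s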); details: recombinant KvBeta, 4-cyanobenzaldehyde reduction, at 10 µM, stronger effect = higher value
# [5] = molecular target: Voltage-gated potassium channel subunit beta-2 (Rattus norvegicus) (UniProt P62483); experiment: enhancers of rat Kvbeta2 NADPH turnover – biochemical, NADPH fluorescence, primary screen (AID 623;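 active = NADPH fluorescence slope more negative than the mean of all samples by about 3 SD, 99.7% confidence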;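 note: fluorescence intensity change per second fitted from 20 to 320 s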); details: Recombinant KvBeta, NADPH fluorescence decrease slope, 10 min; at 10 µM; stronger effect = lower value
# [6] = molecular target: Muscarinic acetylcholine receptor M4 (Homo sapiens) (UniProt P08173); experiment: M4-linked GIRK flux change, two-sided – cell-based, HEK293 M4/GIRK, thallium flux, BTC-AM, M4 allosteric agonist project, primary screen (AID 625); details: at 10 µM, actives lie on both sides;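 note: thallium influx through GIRK channels coupled to M4 in HEK293 cells with BTC-AM dye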
# Summary of the method: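 System: HEK293 cells with M4 receptor and GIRK channels | Incubation: Cells overnight at 37 °C, BTC-AM loading 1 h, reads 2 min total | Technique: Kinetic BTC-AM fluorescence sampled at 1 Hz, 10 s pre-addition baseline | Measure: Post-addition slope, 15–24 s, of baseline-normalized fluorescence | Control set: Carbachol positive, DMSO negative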
# [7] = blockers of RIG-like receptor reporter activation – cell-based, Sendai virus stimulus, luciferase, 10K MLSCN set, TLR/RLR signaling modifier project, primary screen (AID 602276;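 active = inhibition at or above 50% at 10 µM; inactive = inhibition below 50%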;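 note: firefly luciferase from ISG56 promoter only with Renilla not read in this screen; 0% = Sendai virus plus DMSO and 100% = medium plus DMSO without virus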); details: HEK293 RL24 IRF3 luciferase reporter, at 10 µM, stronger effect = higher value
# [8] = TLR3 IRF3 reporter activation blockers – cell-based, poly I:C stimulus, luciferase, 10K MLSCN set, primary screen (AID 602277;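 active = inhibition of the reporter signal at or above 50%; inactive = inhibition below 50%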); details: HEK293-TLR3 RL24 IRF3 luciferase reporter, at 10 µM, stronger effect = higher value
# Chain of Muscarinic acetylcholine receptor M4 (Homo sapiens) (P08173 whole entry, looked up): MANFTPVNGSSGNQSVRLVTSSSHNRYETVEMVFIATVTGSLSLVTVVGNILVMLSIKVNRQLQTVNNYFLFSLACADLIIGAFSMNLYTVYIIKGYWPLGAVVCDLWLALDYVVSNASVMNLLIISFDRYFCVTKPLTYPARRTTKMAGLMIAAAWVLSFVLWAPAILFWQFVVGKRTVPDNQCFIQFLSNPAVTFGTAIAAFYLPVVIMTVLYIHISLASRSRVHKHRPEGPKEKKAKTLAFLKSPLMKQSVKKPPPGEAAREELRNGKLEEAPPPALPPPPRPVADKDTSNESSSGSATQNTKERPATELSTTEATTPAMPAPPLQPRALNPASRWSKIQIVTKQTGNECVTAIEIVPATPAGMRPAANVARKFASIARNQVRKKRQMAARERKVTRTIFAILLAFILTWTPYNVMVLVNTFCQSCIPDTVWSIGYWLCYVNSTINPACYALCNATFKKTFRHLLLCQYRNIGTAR
# Chain of Voltage-gated potassium channel subunit beta-2 (Rattus norvegicus) (P62483 whole entry, looked up): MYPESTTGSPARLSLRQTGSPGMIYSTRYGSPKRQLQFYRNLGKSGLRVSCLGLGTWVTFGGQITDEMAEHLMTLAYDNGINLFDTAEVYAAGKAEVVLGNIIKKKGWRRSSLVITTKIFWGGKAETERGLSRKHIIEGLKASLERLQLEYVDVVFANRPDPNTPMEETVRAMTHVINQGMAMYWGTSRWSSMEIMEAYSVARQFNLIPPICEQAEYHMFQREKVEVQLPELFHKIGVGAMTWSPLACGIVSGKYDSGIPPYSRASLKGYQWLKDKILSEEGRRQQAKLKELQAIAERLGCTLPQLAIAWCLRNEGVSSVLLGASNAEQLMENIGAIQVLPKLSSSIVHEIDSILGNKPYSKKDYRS
SMILES,cell count [1],inhibition [1],inhibition of aggregation [2],nuclei count [2],inhibition [3],nuclei count [3],fluorescence slope [4],NADPH fluorescence slope [5],fluorescence slope [6],inhibition [7],inhibition [8]
COCCCn1c(SCC(=O)N2CCc3ccccc32)nnc1-c1ccoc1C,238,-3.2% (inactive),2.7% (inactive),56.1%,42.5% (inactive),56.1%,-0.548 (inactive),-5.6e-05 (inactive),0.00429 (inactive),20.2% (inactive),19.6% (inactive)
COc1ccc(CCn2c(N)c(C#N)c3nc4ccccc4nc32)cc1OC,397,-2.3% (inactive),-8% (inactive),105%,21.9% (inactive),150%,-0.52 (inactive),-5.8e-05 (inactive),0.00433 (inactive),17.3% (inactive),13.6% (inactive)
CCOc1ccccc1NC(=O)N1CCCC1C(=O)Nc1nnc(CC)s1 (stereo unspecified),599,-0.7% (inactive),-35.9% (inactive),63.6%,-86% (inactive),98.7%,-0.296 (inactive),-3.1e-05 (inactive),0.00525 (inactive),1.66% (inactive),12.7% (inactive)
CCOCCCNC(=O)c1ccc2c(c1)ncn2C1CCCC1,573,-4.8% (inactive),-5.5% (inactive),100%,-12% (inactive),94.4%,-0.495 (inactive),4.4e-05 (inactive),0.00159 (inactive),-12.4% (inactive),-122% (inactive)
O=C(CN1C(=O)c2cccc3cccc1c23)NCC1CCCO1 (stereo unspecified),356,20.1% (inactive),13.2% (inactive),79.5%,-58% (inactive),102%,-0.433 (inactive),-4.9e-05 (inactive),0.00404 (inactive),-5.13% (inactive),-11.1% (inactive)
Cc1ccccc1Cn1nc(C)c(NC(=O)c2noc3c2CCCC3)c1C,191,-1.3% (inactive),7.3% (inactive),101%,-13.5% (inactive),120%,-0.571 (inactive),-2.7e-05 (inactive),0.00499 (inactive),-24.6% (inactive),-32% (inactive)
Cc1ccc(S(=O)(=O)N2CCOCC2)cc1C(=O)OCC(=O)N1CCc2ccccc2C1,538,-12.2% (inactive),5.4% (inactive),98.4%,-184% (inactive),132%,-0.4 (inactive),5.8e-06 (inactive),0.00607 (inactive),4.57% (inactive),6.74% (inactive)
COc1ccccc1C(=O)NCCc1nc2ccccc2n1C,564,-11.3% (inactive),-5.2% (inactive),113%,15.5% (inactive),101%,-0.294 (inactive),-2.3e-05 (inactive),0.00691 (inactive),-9.79% (inactive),-4.78% (inactive)
COC(=O)c1oc2ccc(Br)cc2c1NC(=O)CN1CCN(C)CC1,240,6% (inactive),-3.2% (inactive),94.6%,30.2% (inactive),85.6%,-0.589 (inactive),1.6e-05 (inactive),0.00465 (inactive),1.64% (inactive),6.76% (inactive)
N#Cc1c(SCC(=O)N2CCOCC2)nsc1SCC(=O)N1CCOCC1,398,-8.5% (inactive),-6.4% (inactive),99.1%,-45% (inactive),117%,-0.565 (inactive),-2.7e-05 (inactive),0.0058 (inactive),3.35% (inactive),4.99% (inactive)
CCC(Sc1nc2n[nH]c(C)c2c(=N)n1-c1cc(Cl)ccc1C)C(=O)N1CCOCC1 (stereo unspecified),338,-2.1% (inactive),11.8% (inactive),97.6%,-273% (inactive),108%,-0.593 (inactive),-1.6e-05 (inactive),0.00508 (inactive),-6.83% (inactive),10% (inactive)
Nc1nc(C2C(=O)CCCC2=O)cs1,391,-16.3% (inactive),-1.6% (inactive),103%,-93.1% (inactive),148%,-0.511 (inactive),-9.1e-05 (inactive),0.00345 (inactive),8.39% (inactive),2.35% (inactive)
CCn1c(CSc2ncccn2)nnc1SCC(=O)N1c2ccccc2CC1C (stereo unspecified),644,27.9% (active),-1.3% (inactive),103%,-3.3% (inactive),95.8%,-0.446 (inactive),-7.9e-06 (inactive),0.00475 (inactive),12.2% (inactive),0.579% (inactive)
COc1ccc(-c2cn3cc(C)ccc3n2)cc1OC,442,-10.5% (inactive),-3.3% (inactive),103%,-4.7% (inactive),109%,-0.357 (inactive),-3e-05 (inactive),0.00466 (inactive),29.4% (inactive),-10.4% (inactive)
CCN(CC)CC(=O)Nc1ccc(-c2nc3cc(NC(=O)CN(CC)CC)ccc3o2)cc1,621,4.9% (inactive),-13.9% (inactive),102%,41.6% (inactive),100%,-0.0978 (inactive),-3.8e-06 (inactive),0.00522 (inactive),-12.5% (inactive),92.9% (active)
O=C(CCCCn1c(=O)[nH]c2ccsc2c1=O)NCc1cccnc1,684,-1% (inactive),5% (inactive),99.7%,3.5% (inactive),119%,-0.46 (inactive),-5.1e-05 (inactive),0.00456 (inactive),17% (inactive),15.3% (inactive)
Cc1ccc(C)c(S(=O)(=O)NCc2ccc(C(=O)N3CCN(C)CC3)cc2)c1,328,1.1% (inactive),27.1% (inactive),105%,-101% (inactive),106%,-0.332 (inactive),-4.8e-05 (inactive),0.00527 (inactive),3.27% (inactive),19.6% (inactive)
CC(C)(C)n1ncc2c(=O)n(CC(=O)NCCc3ccccc3)cnc21,457,3.9% (inactive),7.3% (inactive),95.2%,27.5% (inactive),92.8%,-0.595 (inactive),1.3e-05 (inactive),0.0063 (inactive),-40.8% (inactive),-58.1% (inactive)
COC(=O)c1cc(NS(=O)(=O)c2ccc3c(c2)CCC(=O)N3)cc(C(=O)OC)c1,384,-2.9% (inactive),-24.1% (inactive),108%,-255% (inactive),115%,-0.464 (inactive),2.6e-05 (inactive),0.00663 (inactive),-11.6% (inactive),79.6% (active)
CC(C(=O)NCCCN1CCOCC1)n1cccc1C(=O)c1ccccc1 (stereo unspecified),572,2.7% (inactive),-8.2% (inactive),104%,-1.5% (inactive),94.2%,-0.549 (inactive),-3.4e-05 (inactive),0.00579 (inactive),17.2% (inactive),17% (inactive)
COC(=O)c1ccccc1NC(=O)c1noc2c1CC(C(C)(C)C)CC2 (stereo unspecified),216,4.9% (inactive),0.9% (inactive),104%,-31.4% (inactive),116%,-0.559 (inactive),-3.2e-05 (inactive),0.00974 (inactive),8.65% (inactive),4.53% (inactive)
CC(C(=O)NCc1cccnc1)N1C(=O)c2ccccc2C1=O (stereo unspecified),783,5.5% (inactive),3.6% (inactive),105%,-39.6% (inactive),132%,-0.607 (inactive),1.7e-05 (inactive),0.00555 (inactive),-0.398% (inactive),10.3% (inactive)
O=C(CS(=O)(=O)Cc1ccccc1)Nc1nc2ccccc2s1,425,-4% (inactive),8.1% (inactive),82.8%,13.1% (inactive),97%,-0.487 (inactive),-3.1e-05 (inactive),0.00544 (inactive),10.2% (inactive),23.6% (inactive)
CSc1cccc(NC(=O)C2CCN(S(C)(=O)=O)CC2)c1,248,3.5% (inactive),16.4% (inactive),80.7%,-296% (inactive),120%,-0.438 (inactive),3.2e-05 (inactive),0.00544 (inactive),13.5% (inactive),13.6% (inactive)
C=C(C)COc1ccc(-c2nc(N)ncc2Oc2ccccc2OCC)c(O)c1,291,-11% (inactive),-19.9% (inactive),111%,-17.8% (inactive),114%,-0.655 (inactive),4.1e-05 (inactive),0.00507 (inactive),17.7% (inactive),-3.29% (inactive)
COc1ccc(Cl)cc1Nc1nc(C)cc(=O)[nH]1,271,-3.7% (inactive),10% (inactive),61.7%,39.6% (inactive),44%,-0.562 (inactive),-2.9e-05 (inactive),0.00528 (inactive),16% (inactive),19.5% (inactive)
